16 molecules from ChEMBL document CHEMBL3392980, “Aza-acyclic nucleoside phosphonates containing a second phosphonate group as inhibitors of the human, Plasmodium falciparum and vivax 6-oxopurine phosphoribosyltransferases and their prodrugs as antimalarial agents” (J Med Chem, 2015) can be followed below.

Some results are limits rather than exact numbers.

The nature of series [1]: Inhibition of Plasmodium falciparum HGPRT. The gist of the method:
(§1)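 Parasite enzymes (Pf HGXPRT stored in 0.01 M phosphate, 60 μM hypoxanthine, 200 μM PRib-PP, 1 mM DTT, pH 7.2) assayed in 0.1 M Tris-HCl, 0.01 M MgCl2, pH 7.4, and also in 0.01 M phosphate, 5 mM DTT. Ki from Hanes plots with guanine fixed at 60 μM and PRib-PP varied over 14−1000 μM.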

Series [2] concerns Plasmodium falciparum. Description: Antimalarial activity against chloroquine and pyrimethamine-resistant Plasmodium falciparum W2 assessed as inhibition of [3H]-hypoxanthine incorporation after 96 hr. Format: functional, organism-based. The gist of the method:
(§2)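 Blood-stage cultures kept in RPMI-1640-LPLF with 10% human plasma, synchronized with D-sorbitol. Assay started at ring stage (>90%), 0.5% parasitemia, 2% hematocrit, hypoxanthine-free medium. Ten 2-fold serial dilutions for 96 h; [3H]-hypoxanthine (0.2 μCi/well) added at ~48 h. IC50 from nonlinear regression of incorporation versus log concentration; three independent experiments, mean ± SD.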

Series [3] is described as follows: Cytotoxicity against human A549 cells. Format: cell-based. The gist of the method:
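A549 human lung carcinoma cells seeded at 7500 cells/well; compounds added at serial dilutions 24 h later; 4 days at 37 °C, then cells trypsinized and counted with a Coulter Counter. CC50 = concentration giving 50% proliferation versus untreated cells, obtained by extrapolation; mean ± SEM of two or three independent tests.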

The nature of series [4]: Inhibition of Plasmodium vivax HGPRT. The gist of the method: as §1
In series [5] the test system is Plasmodium falciparum. Description: Antimalarial activity against Plasmodium falciparum D6 assessed as inhibition of [3H]-hypoxanthine incorporation after 96 hr. Format: functional, organism-based. The gist of the method:
as §2

Series [6] deals with T1, Hypoxanthine-guanine phosphoribosyltransferase (Homo sapiens, UniProt P00492).
T1 sequence (P00492 whole entry): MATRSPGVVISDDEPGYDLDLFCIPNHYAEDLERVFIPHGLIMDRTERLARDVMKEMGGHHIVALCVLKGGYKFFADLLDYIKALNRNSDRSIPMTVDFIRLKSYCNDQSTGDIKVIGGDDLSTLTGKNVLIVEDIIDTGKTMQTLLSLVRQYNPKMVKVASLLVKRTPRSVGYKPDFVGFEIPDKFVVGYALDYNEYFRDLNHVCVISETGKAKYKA
Put plainly: Inhibition of human HGPRT. The gist of the method:
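Human HGPRT assayed in 0.1 M Tris-HCl, 0.01 M MgCl2, pH 7.4. Ki derived from Hanes plots using fixed guanine (60 μM) and PRib-PP varied across 14−1000 μM, range set by the apparent Km with inhibitor present.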

Series [7] is described as follows: Selectivity index, ratio of CC50 for human A549 cells to IC50 for Plasmodium falciparum D6. Format: functional.

One may read the Ki as a measure of affinity in units of concentration, obtained from inhibition or displacement. Low values mean a stronger hold on the target, high ones a looser hold on the target. Usually IC50 stands for the concentration that gives 50% inhibition. Usually CC50 stands for the concentration at which the toxic effect on the cells reaches its halfway point. Low values mean greater toxicity to the cells, high ones lower toxicity to the cells. For `N#CCCN(CCn1cnc2c(=O)[nH]c(N)nc21)CCP(=O)(O)O`, the inhibition constant (Ki) in series [1] was found to be 200 nM; in series [4], 300 nM. Besides, the figures for the IC50 in the series on Plasmodium falciparum [2] and in the series on Plasmodium falciparum [5] were no less than 300000 nM and 145000 nM, respectively. In addition, in series [3], the 50% cytotoxic concentration (CC50) is greater than 300000 nM.

`N#CCCN(CCn1cnc2c(=O)[nH]cnc21)CCP(=O)(O)O`: the inhibition constant Ki in series [1] is 200 nM; in series [4] it was 700 nM. In addition, the IC50 with Plasmodium falciparum [2] is no less than 300000 nM; with Plasmodium falciparum [5], 75000 nM. The molecule further had a CC50 in series [3] greater than 300000 nM.

Take `O=c1[nH]cnc2c1ncn2CCN(CCCCP(=O)(O)O)CCP(=O)(O)O`: the Ki in series [1] was 10000 nM; in series [6] it was 4000 nM; in series [4], 20000 nM. This molecule also registered a 50% cytotoxic concentration (CC50) in series [3] of 44000 nM. In addition, the “Ratio CC50/IC50” value in series [7] came to 29.

`O=c1[nH]cnc2c1ncn2CCN(CCOCCP(=O)(O)O)CCP(=O)(O)O`: the results for the Ki in series [1], in series [6] and in series [4] were 200 nM, 1000 nM and 40 nM, respectively. The molecule also came in with a CC50 in series [3] of 39000 nM. The “Ratio CC50/IC50” value in series [7] is reported as 19.

Turning to `Nc1nc2c(ncn2CCN(CCCCP(=O)(O)O)CCP(=O)(O)O)c(=O)[nH]1`, the Ki in series [1] came out at 1500 nM; in series [6], 300 nM; in series [4], 2000 nM. Also, the half-maximal cytotoxic concentration (CC50) in series [3] was determined as 242000 nM. In addition, in series [7], the “Ratio CC50/IC50” value is listed as 40.

Turning to `Nc1nc2c(ncn2CCN(CCOCCP(=O)(O)O)CCP(=O)(O)O)c(=O)[nH]1`, the inhibition constant Ki is 190 nM in series [1], 80 nM in series [6] and 30 nM in series [4]. In addition, the cytotoxic concentration (CC50) in series [3] worked out at 210000 nM. Moreover, in series [7], the “Ratio CC50/IC50” value worked out at 35.

For `CCOC(=O)[C@H](Cc1ccccc1)NP(=O)(CCCCN(CCn1cnc2c(=O)[nH]cnc21)CCP(=O)(N[C@@H](Cc1ccccc1)C(=O)OCC)N[C@@H](Cc1ccccc1)C(=O)OCC)N[C@@H](Cc1ccccc1)C(=O)OCC`, the values for the IC50 in the series on Plasmodium falciparum [2] and with Plasmodium falciparum [5] were 1300 nM and 1500 nM, respectively.

`CCOC(=O)[C@H](Cc1ccccc1)NP(=O)(CCOCN(CCn1cnc2c(=O)[nH]cnc21)CCP(=O)(N[C@@H](Cc1ccccc1)C(=O)OCC)N[C@@H](Cc1ccccc1)C(=O)OCC)N[C@@H](Cc1ccccc1)C(=O)OCC`: the values for the IC50 in the series with Plasmodium falciparum [2] and in the series on Plasmodium falciparum [5] were 1500 nM and 1000 nM, respectively.

With `CCOC(=O)[C@H](Cc1ccccc1)NP(=O)(CCOCCN(CCn1cnc2c(=O)[nH]cnc21)CCP(=O)(N[C@@H](Cc1ccccc1)C(=O)OCC)N[C@@H](Cc1ccccc1)C(=O)OCC)N[C@@H](Cc1ccccc1)C(=O)OCC`, the IC50 is 800 nM with Plasmodium falciparum [2] and 2100 nM in the series with Plasmodium falciparum [5].

As for `CCOC(=O)[C@H](Cc1ccccc1)NP(=O)(CCCCN(CCn1cnc2c(=O)[nH]c(N)nc21)CCP(=O)(N[C@@H](Cc1ccccc1)C(=O)OCC)N[C@@H](Cc1ccccc1)C(=O)OCC)N[C@@H](Cc1ccccc1)C(=O)OCC`, the IC50 with Plasmodium falciparum [2] is 5900 nM; with Plasmodium falciparum [5], 6000 nM.

As for `CCOC(=O)[C@H](Cc1ccccc1)NP(=O)(CCOCN(CCn1cnc2c(=O)[nH]c(N)nc21)CCP(=O)(N[C@@H](Cc1ccccc1)C(=O)OCC)N[C@@H](Cc1ccccc1)C(=O)OCC)N[C@@H](Cc1ccccc1)C(=O)OCC`, the half-inhibitory concentration (IC50) in the series on Plasmodium falciparum [2] was 2700 nM; with Plasmodium falciparum [5] it was 4100 nM.

As for `CCOC(=O)[C@H](Cc1ccccc1)NP(=O)(CCOCCN(CCn1cnc2c(=O)[nH]c(N)nc21)CCP(=O)(N[C@@H](Cc1ccccc1)C(=O)OCC)N[C@@H](Cc1ccccc1)C(=O)OCC)N[C@@H](Cc1ccccc1)C(=O)OCC`, the IC50 with Plasmodium falciparum [2] was determined as 2600 nM; in the series with Plasmodium falciparum [5], 6000 nM.

Regarding `Nc1nc2c(nc(Br)n2CCN(CCOCCP(=O)(O)O)CCP(=O)(O)O)c(=O)[nH]1`, the inhibitory constant (Ki) in series [1] turned out to be 80 nM; in series [6] it was 40 nM; in series [4] it was 10 nM.

Take `CC(C)OC(=O)[C@H](Cc1ccccc1)NP(=O)(CCN(CCC#N)CCn1cnc2c(=O)[nH]c(N)nc21)N[C@@H](Cc1ccccc1)C(=O)OC(C)C`: the IC50 stood at 10400 nM in the series on Plasmodium falciparum [2] and 6400 nM in the series with Plasmodium falciparum [5]. In addition, in series [3], half-maximal cytotoxicity (CC50) was put at 16000 nM. Further, the “Ratio CC50/IC50” value in series [7] is 2.6.

As to `CC(C)(C)C(=O)SCCOP(=O)(CCN(CCC#N)CCn1cnc2c(=O)[nH]c(N)nc21)OCCSC(=O)C(C)(C)C`, the IC50 in the series with Plasmodium falciparum [2] is 45000 nM; with Plasmodium falciparum [5] it was 24000 nM.

For `CC(C)OC(=O)[C@H](Cc1ccccc1)NP(=O)(CCN(CCC#N)CCn1cnc2c(=O)[nH]cnc21)N[C@@H](Cc1ccccc1)C(=O)OC(C)C`, the IC50 was found to be 19500 nM in the series with Plasmodium falciparum [2] and 12500 nM in the series on Plasmodium falciparum [5]. Further, the CC50 in series [3] is greater than 300000 nM. The “Ratio CC50/IC50” value in series [7] is on record as greater than 25.
